ChEMBL document CHEMBL2177098, “Synthesis and evaluation of novel ¹⁸F labeled 2-pyridinylbenzoxazole and 2-pyridinylbenzothiazole derivatives as ligands for positron emission tomography (PET) imaging of β-amyloid plaques” (J Med Chem, 2012)
Activity calls are given as the source filed them. No cut-off for these calls is given here.

How the values were obtained:
Mus musculus [1] = organism: Mus musculus; assay: Binding affinity to amyloid beta plaques in transgenic C57BL6 mouse hippocampus expressing APP Swedish mutant/PSEN1 at 370 KBq/100 ul after 1 hr by autoradiographic analysis; format: tissue-based; conditions: tested as the 18F-labelled form
Method in brief: (§1)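 Paraffin brain sections from 12-month-old Tg mice (C57BL6, APPswe/PSEN1) and age-matched controls, deparaffinized through xylene and graded ethanol, then PBS (0.2 M, pH 7.4) 30 min. Incubated with 18F tracer (370 KBq per 100 μL) 1 h at room temperature, washed in 40% EtOH, rinsed in water, then phosphor plate exposure 2 h. The same sections were afterwards stained with 0.125% thioflavin S in 10% EtOH for 3 min and washed in 40% EtOH.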

[2] = molecular target: Amyloid-beta precursor protein (Homo sapiens) (UniProt P05067); assay: Binding affinity to amyloid beta plaques in Alzheimer patient brain at 370 KBq/100 ul after 1 hr by autoradiographic analysis; conditions: tested as the 18F-labelled form
Sequence of Amyloid-beta precursor protein (Homo sapiens) (P05067 whole entry): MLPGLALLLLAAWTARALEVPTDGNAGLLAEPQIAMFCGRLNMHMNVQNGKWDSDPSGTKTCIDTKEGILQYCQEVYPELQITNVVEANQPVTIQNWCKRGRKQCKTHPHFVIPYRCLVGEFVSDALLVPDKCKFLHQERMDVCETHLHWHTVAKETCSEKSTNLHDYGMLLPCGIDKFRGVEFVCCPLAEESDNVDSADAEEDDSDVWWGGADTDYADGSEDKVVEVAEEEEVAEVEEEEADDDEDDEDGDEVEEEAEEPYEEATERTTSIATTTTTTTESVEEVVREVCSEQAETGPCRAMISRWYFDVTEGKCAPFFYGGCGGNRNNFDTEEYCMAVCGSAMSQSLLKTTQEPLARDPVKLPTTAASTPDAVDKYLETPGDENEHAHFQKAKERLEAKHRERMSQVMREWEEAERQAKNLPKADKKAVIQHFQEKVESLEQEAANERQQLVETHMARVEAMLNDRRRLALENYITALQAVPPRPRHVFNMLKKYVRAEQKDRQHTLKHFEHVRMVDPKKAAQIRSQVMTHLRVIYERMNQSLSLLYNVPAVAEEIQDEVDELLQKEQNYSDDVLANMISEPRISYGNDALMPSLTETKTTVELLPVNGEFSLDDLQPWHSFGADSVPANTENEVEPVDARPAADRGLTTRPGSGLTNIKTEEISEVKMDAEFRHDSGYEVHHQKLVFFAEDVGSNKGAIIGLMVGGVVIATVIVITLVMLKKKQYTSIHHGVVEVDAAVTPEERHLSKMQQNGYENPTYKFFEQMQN

[3] = Displacement of [125I]-IMPY from amyloid beta (1 to 42) fibrils after 2 hrs by gamma-counting analysis
Method in brief: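 Competition binding with aggregated Aβ1-42 fibrils and [125I]IMPY (60000−100000 cpm/100 μL) in 0.05% BSA (1 mL total); inhibitors 10⁻⁴−10^−8.5 M in ethanol. Incubated 37 °C for 2 h, then GF/B vacuum filtration with PBS (0.02 M, pH 7.4) washes and γ counting. Three repeats; IC50 converted to Ki by Cheng−Prusoff.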

Mus musculus [4] = assay: Binding affinity to amyloid beta plaques in transgenic C57BL6 mouse cortex expressing APP Swedish mutant/PSEN1 at 19.2 MBq, iv after 30 mins by autoradiographic analysis; format: functional, organism-based; conditions: 19.2 M, tested as the 18F-labelled form
Method in brief: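 Ex vivo: Tg mouse (C57BL6, APPswe/PSEN1) given 19.2 MBq tracer in saline via tail vein; decapitated 30 min later. Brain frozen in liquid nitrogen, 20 μm sections cut and exposed to a phosphor plate for 5 h.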

Mus musculus [5] = organism: Mus musculus; assay: Binding affinity to amyloid beta plaques in transgenic C57BL6 mouse hippocampus expressing APP Swedish mutant/PSEN1 at 370 KBq/100 ul after 1 hr by thioflavinS-staining method; format: tissue-based; conditions: tested as the 18F-labelled form; method in brief: as §1
Mus musculus [6] = assay: Binding affinity to amyloid beta plaques in transgenic C57BL6 mouse cortex expressing APP Swedish mutant/PSEN1 at 19.2 MBq, iv after 30 mins by thioflavinS-staining method; format: functional, organism-based; conditions: 19.2 M, tested as the 18F-labelled form
Mus musculus [7] = organism: Mus musculus; assay: Binding affinity to amyloid beta plaques in transgenic C57BL6 mouse cortex expressing APP Swedish mutant/PSEN1 at 370 KBq/100 ul after 1 hr by thioflavinS-staining method; conditions: tested as the 18F-labelled form; method in brief: as §1
Mus musculus [8] = organism: Mus musculus; assay: Binding affinity to amyloid beta plaques in transgenic C57BL6 mouse cortex expressing APP Swedish mutant/PSEN1 at 370 KBq/100 ul after 1 hr by autoradiographic analysis; conditions: tested as the 18F-labelled form; method in brief: as §1

Compound: CNc1ccc(-c2nc3cc(OCCF)ccc3o2)cn1
- Activity (Mus musculus [1]): Active
- Activity [2]: Active
- Ki [3]: 8 nM
- Activity (Mus musculus [4]): Active
- Activity (Mus musculus [5]): Active
- Activity (Mus musculus [6]): Active
- Activity (Mus musculus [7]): Active
- Activity (Mus musculus [8]): Active
